This is an account of results in paper PMC6460380 (Heliyon, 2019).

Structures can show the parent of a compound that is named as a salt.

Assay [1] relates to GST enzyme isolated from blueberry fruits (Vaccinium arctostaphylos L.). Nature of the assay: In vitro inhibition of purified blueberry fruit GST by pesticides. The class given is biochemical. The conditions noted are these: for Ki: Lineweaver-Burk graphs, 1/V versus 1/[GSH]; for Ki / Inhibition type: GSH as substrate; for Inhibition type: from Lineweaver-Burk graphs; for IC50: from activity (%) - pesticide concentration graphs, minimum five concentrations. A digest of the protocol: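 GST purified from ripe berries (stored at -20 °C). The 1 mL assay used 0.1 M K-phosphate pH 7.0, CDNB (25 mM stock in ethanol) and GSH (20 mM stock). It was started with enzyme and absorbance was read for 3 min. Pesticides were tested at ≥5 concentrations against a no-pesticide control set as 100%. Ki and inhibition type came from 1/V versus 1/[GSH] plots.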

The test system is the same in assay [2]. Nature of the assay: Kinetic studies of purified blueberry fruit GST with substrates CDNB and GSH. The class given is biochemical. The conditions noted are these: CDNB 0.05-1.6 mM at fixed GSH 20 mM; GSH 0.05-1.6 mM at fixed CDNB 25 mM. A digest of the protocol: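 The enzyme was blueberry GST purified by Sephadex G-100 gel filtration then GSH-agarose affinity chromatography with GSH gradient elution. Reactions were 1 mL in 0.1 M K-phosphate buffer pH 7.0, with one substrate varied and the other held fixed. The reaction was started by rapid enzyme addition and absorbance was followed spectrophotometrically for 3 min.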

In the case of `O=C(O)COc1ccc(Cl)cc1Cl` [2,4 Dichlorophenoxy acetic acid], in assay [1], the affinity, expressed as Ki, was 188 ± 85 µM; the Inhibition type result is given as “competitive”; the IC50 turned out to be 460 µM; the “Inhibition of GST enzyme activity in vitro (in words)” value (“Inhibition of GST enzyme activity” below) was “inhibited”.
`CC(=NC#N)N(C)Cc1ccc(Cl)nc1` [Acetamiprid, N - [(6-chloro-3-pyridyl)methyl] -N′-cyano-N-methyl-acetamidine]: in assay [1], the Ki worked out at 1560 ± 733 µM, the Inhibition type entry is listed as “competitive”, the IC50 turned out to be 4100 µM and the “Inhibition of GST enzyme activity” value is “inhibited”.
As to `CC1(C)C(C=C(Cl)Cl)C1C(=O)OC(C#N)c1cccc(Oc2ccccc2)c1` (centres unmarked) [Cypermethrin, [Cyano-(3-phenoxyphenyl)methyl] 3-(2,2-dichloroethenyl) -2,2-dimethylcyclopropane-1-carboxylate], in assay [1], the Ki turned out to be 310 ± 88 µM, the IC50 turned out to be 320 µM and the “Inhibition of GST enzyme activity” value is recorded as “inhibited”.
In the case of `COP(=O)(OC)OC=C(Cl)Cl` [Dichlorvos, 2,2-dichlorovinyl dimethyl phosphate], in assay [1], the affinity corresponds to a Ki of 17.5 ± 5 µM, the IC50 was 24 µM and the “Inhibition of GST enzyme activity” value is reported as “inhibited”.
Turning to `O=C(O)CNCP(=O)(O)O` [Glifosat- izopropilamine salt, glyphosate isopropylamine salt], in assay [1], the Ki was determined as 266 ± 100 µM, the Inhibition type result is given as “competitive”, the IC50 was 160 µM and the “Inhibition of GST enzyme activity” value was “inhibited”.
Consider `O=[N+]([O-])NC1=NCCN1Cc1ccc(Cl)nc1` [Imidacloprid, N-{1 - [(6-Chloro-3-pyridyl)methyl] -4,5-dihydroimidazol-2-yl} nitramide], for which, in assay [1], the Ki stood at 630 ± 283 µM, inhibition was half-maximal at 490 µM (IC50) and the “Inhibition of GST enzyme activity” value is “inhibited”.
As to “(R) -2- [4- (6-chloro-1,3-benzoxazol-2-yloxy) phenoxy] propionic acid [Fenoxaprop-p-ethyl]”, in assay [1], the Ki is 133 µM, the Inhibition type result is on record as “competitive”, the IC50 was 230 µM and the “Inhibition of GST enzyme activity” value is “inhibited”.
For g-glu-cys-gly [GSH], the Vmax in assay [2] stood at 0.048 EU/ml.

In general, Ki refers to a measure of affinity in units of concentration, obtained from inhibition or displacement. What is called IC50 is the concentration at which inhibition is half-maximal. Read a low IC50 as inhibition by little substance.
